Test results reported in ChEMBL document CHEMBL3853307, “Anti-inflammatory Effect of Methyl Gallate on Experimental Arthritis: Inhibition of Neutrophil Recruitment, Production of Inflammatory Mediators, and Activation of Macrophages” (J Nat Prod, 2016).
The source made the active and inactive calls.

Columns and labels:
Mus musculus [1] = experiment: Antiinflammatory activity in C57BL/6 mouse assessed as inhibition of zymosan-induced LTB4 production in cell-free supernatant of knee joint synovial washes at 10 mg/kg, ip administered 1 hr prior to zymosan challenge measured at 6 to 24 hrs by immunosorbent assay; assay type: functional, organism-based
Procedure, shortened: (§1)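 Male C57BL/6 mice (18−22 g), fasted overnight, dosed orally (in filtered water, 200 μL) or i.p. 1 h before i.a. zymosan (500 μg in 25 μL saline) into left knee; contralateral knee got vehicle. Synovial cavity washed twice with 150 μL PBS/10 mM EDTA at 6 and 24 h; washes spun 400g 10 min, 4 °C. Cytokines measured by sandwich ELISA, LTB4/PGE2 by EIA (pg/mL); six mice/group, two experiments.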

Mus musculus [2] = experiment: Antiinflammatory activity in C57BL/6 mouse assessed as inhibition of zymosan-induced synovial hyperplasia at 10 mg/kg, ip administered 1 hr prior to zymosan challenge measured at 6 to 24 hrs by hematoxylin and eosin staining-based optical microscopy; assay type: functional, organism-based
Procedure, shortened: (§2)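 Mice dosed orally or i.p. 1 h before i.a. zymosan (500 μg/cavity) or saline. Whole knees taken at 6 and 24 h from six mice, fixed in 10% formalin 48 h, decalcified in 10% EDTA/PBS 1−2 weeks, paraffin-embedded. 5 μm sections H&E-stained and examined by light microscopy. Parameter scores summed into an arthritis index; means ± SEM, two experiments.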

Mus musculus [3] = experiment: Antiinflammatory activity in C57BL/6 mouse assessed as inhibition of zymosan-induced PGE2 production in cell-free supernatant of knee joint synovial washes at 10 mg/kg, ip administered 1 hr prior to zymosan challenge measured at 6 to 24 hrs by immunosorbent assay; assay type: functional, organism-based; procedure, shortened: as §1
Mus musculus [4] = experiment: Antiinflammatory activity in C57BL/6 mouse assessed as inhibition of zymosan-induced arthritis score at 10 mg/kg, ip administered 1 hr prior to zymosan challenge measured at 6 to 24 hrs by hematoxylin and eosin staining-based optical microscopy; assay type: functional, organism-based; procedure, shortened: as §2
Mus musculus [5] = experiment: Antiinflammatory activity in C57BL/6 mouse assessed as inhibition of zymosan-induced neutrophil migration in articular cavity at 10 mg/kg, ip administered 1 hr prior to zymosan challenge measured at 6 to 24 hrs; assay type: functional, organism-based
Procedure, shortened: (§3)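 Male C57BL/6 mice, fasted overnight, dosed orally (vehicle saline/water, 200 μL) or i.p. 1 h before zymosan (500 μg in 25 μL saline, i.a., left knee). Knee swelling measured as change in transverse diameter from basal by digital caliper (mm). Synovial washes (PBS/EDTA) counted on a particle counter; differentials from May-Grünwald-Giemsa cytospins, cells ×10^5/cavity. Sampled at 6 and/or 24 h; seven mice/group.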

Mus musculus [6] = experiment: Antiinflammatory activity in C57BL/6 mouse assessed as inhibition of zymosan-induced CXCL1/KC production in cell-free supernatant of knee joint synovial washes at 10 mg/kg, ip administered 1 hr prior to zymosan challenge measured at 6 to 24 hrs by sandwich ELISA method; assay type: functional, organism-based; procedure, shortened: as §1
Mus musculus [7] = experiment: Antiinflammatory activity in C57BL/6 mouse assessed as inhibition of zymosan-induced bleeding in synovial tissue at 10 mg/kg, ip administered 1 hr prior to zymosan challenge measured at 6 to 24 hrs by hematoxylin and eosin staining-based optical microscopy; assay type: functional, organism-based; procedure, shortened: as §2
Mus musculus [8] = experiment: Antiinflammatory activity in C57BL/6 mouse assessed as inhibition of zymosan-induced knee joint edema formation at 10 mg/kg, ip administered 1 hr prior to zymosan challenge measured at 6 hrs relative to control; assay type: functional; conditions: C57BL/6, Knee joint; procedure, shortened: as §3
Mus musculus [9] = experiment: Antiinflammatory activity in C57BL/6 mouse assessed as inhibition of zymosan-induced mononuclear cells migration in articular cavity at 10 mg/kg, ip administered 1 hr prior to zymosan challenge measured at 6 to 24 hrs; assay type: functional, organism-based; procedure, shortened: as §3
J774.A1 [10] = experiment: Antiinflammatory activity in mouse J774A.1 cells assessed as inhibition of zymosan and IFNgamma-induced nitric oxide production at 1 uM preincubated for 1 hr followed by zymosan and IFNgamma addition measured after 24 hrs by colorimetric Griess test; assay type: functional, cell-based
Procedure, shortened: (§4)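 J774A.1 macrophages (1 × 10^5/well, RPMI/10% FBS) adhered 24 h, preincubated 1 h with compound (0.1−10 μM) or dexamethasone (1 μM), then stimulated with zymosan (10 μg per 10^5 cells) and/or IFN-γ (25 U/mL) for 24 h. Supernatant IL-6 by sandwich ELISA; nitrite by Griess reaction at 540 nm. Quadruplicate wells, two experiments.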

Neutrophil = experiment: Antiinflammatory activity in C57BL/6 mouse neutrophils assessed as inhibition of CXCL1/KC-induced neutrophil chemotaxis at 50 nM preincubated for 1 hr followed by CXCL1/KC-induction measured after 1 hr by Wright-Giemsa staining-based light microscopic method; assay type: functional, cell-based
Procedure, shortened: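 Bone marrow neutrophils from C57BL/6 femurs, purified on a 65%/72% Percoll gradient (~85−90% purity). 10^5 cells preincubated 1 h with compound or medium, then placed in a 48-well Boyden chamber over CXCL-1/KC (250 nM) across a 5 μm polycarbonate filter, 60 min at 37 °C, 5% CO2. Filter Wright-Giemsa stained; migrated cells counted in 15 fields; quadruplicate wells.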

J774.A1 [11] = experiment: Antiinflammatory activity in mouse J774A.1 cells assessed as inhibition of zymosan and IFNgamma-induced COX2 expression at 1 uM preincubated for 1 hr followed by zymosan and IFNgamma addition measured after 24 hrs by Western blot analysis; assay type: functional, cell-based
Procedure, shortened: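 J774A.1 cells in six-well plates pretreated 1 h (0.1−10 μM) before zymosan (10 μg per 10^5 cells) and/or IFN-γ (25 U/mL) for 24 h. Lysates (Tris/NaCl/MgCl2/0.5% NP40 with protease inhibitors); 30 μg protein run on 7.5% SDS-PAGE, transferred to PVDF, probed for COX-2, iNOS and α-tubulin.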

Mus musculus [12] = experiment: Antiinflammatory activity in C57BL/6 mouse assessed as inhibition of zymosan-induced TNFalpha production in cell-free supernatant of knee joint synovial washes at 10 mg/kg, ip administered 1 hr prior to zymosan challenge measured at 6 to 24 hrs by sandwich ELISA method; assay type: functional, organism-based; procedure, shortened: as §1
Mus musculus [13] = experiment: Antiinflammatory activity in C57BL/6 mouse assessed as inhibition of zymosan-induced IL6 production in cell-free supernatant of knee joint synovial washes at 10 mg/kg, ip administered 1 hr prior to zymosan challenge measured at 6 to 24 hrs by sandwich ELISA method; assay type: functional, organism-based; procedure, shortened: as §1
Mus musculus [14] = experiment: Antiinflammatory activity in C57BL/6 mouse assessed as inhibition of zymosan-induced total leukocyte accumulation in articular cavity at 10 mg/kg, ip administered 1 hr prior to zymosan challenge measured at 6 to 24 hrs; assay type: functional, organism-based; procedure, shortened: as §3
J774.A1 [15] = experiment: Antiinflammatory activity in mouse J774A.1 cells assessed as inhibition of zymosan and IFNgamma-induced IL6 production in cell-free supernatant at 1 uM preincubated for 1 hr followed by zymosan and IFNgamma addition measured after 24 hrs by sandwich ELISA; assay type: functional, cell-based; procedure, shortened: as §4
Mus musculus [16] = experiment: Antiinflammatory activity in C57BL/6 mouse assessed as inhibition of zymosan-induced knee joint edema formation at 10 mg/kg, ip administered 1 hr prior to zymosan challenge measured at 24 hrs relative to control; assay type: functional; conditions: C57BL/6, Knee joint; procedure, shortened: as §3
Mus musculus [17] = experiment: Antiinflammatory activity in C57BL/6 mouse assessed as inhibition of zymosan-induced infiltration of inflammatory cells into synovial tissue at 10 mg/kg, ip administered 1 hr prior to zymosan challenge measured at 6 to 24 hrs by hematoxylin and eosin staining-based optical microscopy; assay type: functional, organism-based; procedure, shortened: as §2
Mus musculus [18] = experiment: Antiinflammatory activity in C57BL/6 mouse assessed as inhibition of zymosan-induced IL-1beta production in cell-free supernatant of knee joint synovial washes at 10 mg/kg, ip administered 1 hr prior to zymosan challenge measured at 6 to 24 hrs by sandwich ELISA method; assay type: functional, organism-based; procedure, shortened: as §1

C[C@@H]1C[C@H]2[C@@H]3CCC4=CC(=O)C=C[C@]4(C)[C@@]3(F)[C@@H](O)C[C@]2(C)[C@@]1(O)C(=O)CO [DEXAMETHASONE]
42%: inhibition in vivo at 10 mg/kg (Mus musculus [8])
48%: inhibition in vivo at 10 mg/kg (Mus musculus [16])
active: inhibition (Mus musculus [1]) | inhibition (Mus musculus [2]) | inhibition (Mus musculus [3]) | inhibition (Mus musculus [4]) | inhibition (Mus musculus [5]) | inhibition (Mus musculus [6]) | inhibition (Mus musculus [7]) | inhibition (Mus musculus [9]) | inhibition (J774.A1 [10]) | inhibition (Neutrophil) | inhibition (J774.A1 [11]) | inhibition (Mus musculus [12]) | inhibition (Mus musculus [13]) | inhibition (Mus musculus [14]) | inhibition (J774.A1 [15]) | inhibition (Mus musculus [17]) | inhibition (Mus musculus [18])
